Assay results of several laboratories.
Protocols differ between the studies behind these lines.
Target: Serine/threonine-protein kinase 38-like (STK38L, Homo sapiens, UniProt Q9Y2H1)

The remaining binding of `CN(C)c1nccc(-c2cnc3ncccn23)n1` is reported as 100% (binding; 1 µM).
The remaining binding of `O=C(NC[C@@H]1[C@H]2CN(C(=O)OCc3cc(C(F)(F)F)cc(C(F)(F)F)c3)C[C@@H]12)c1ccc2[nH]nnc2c1` is reported as 45% (cell-free assay, competition with immobilised ligand; 1 µM).
With `CC1CCCN1c1nccc(-c2cnn3ncccc23)n1` (stereo not shown) the remaining binding was 100% (binding; 1 µM).
The remaining binding of `O=C(Nc1c[nH]nc1C(=O)NC1CCNCC1)c1cc(F)cc(F)c1` is reported as 93% (binding, competition with immobilised ligand; 1 µM).
`CN(C)c1nccc(-c2cnn3ncccc23)n1` gave a remaining binding of 85% (binding; 1 µM).
For `COc1ccc2cc(OCC3(C(=O)O)CN(C(=O)c4ccc(F)cc4)C3)ccc2c1`, the remaining binding was 86% (binding, competition with immobilised ligand; 1 µM).
The remaining binding of `FC(F)(F)Oc1cccc(-c2cnc3ccc(-c4ccncc4)nn23)c1` is reported as 89% (cell-free assay, competition with immobilised ligand; 5 µM).
The remaining binding of `O=C(c1ccc(Nc2ncc(Cl)c(-c3cc4ccccc4s3)n2)cc1)N1CCC(N2CCCC2)CC1` is reported as 74% (binding, competition with immobilised ligand; 1 µM).
For `CCN1CCN(Cc2ccc(C(=O)Nc3ccc(C)c(Oc4ccc5c(c4)CC(=O)N5)c3)cc2C(F)(F)F)CC1`, the remaining binding was 100% (binding, competition with immobilised ligand; 1 µM).
`O=C(NCCCN1CCOCC1)c1ccc(Nc2ncc(Cl)c(-c3ccc(Cl)s3)n2)cc1` gave a remaining binding of 82% (binding, competition with immobilised ligand; 1 µM).
With `F[C@@H]1CCN(c2nccc(-c3cnn4ncccc34)n2)C1` the remaining binding was 100% (binding; 1 µM).
`N#CC1(c2ccccn2)CCN(Cc2cc(C(=O)N3CCCC3)c(=O)n3ccccc23)CC1` gave a remaining binding of 90% (cell-free assay, competition with immobilised ligand; 1 µM).
`CNC(=O)[C@@H]1CC[C@@H](n2c(-c3ccc4cnccc4c3)nc3ccc(C(=O)NCc4cccc(C(N)=O)c4)cc32)C1` has a remaining binding of 100% (binding, competition with immobilised ligand; 1 µM).
For `N[C@H]1CCN(c2nccc(-c3cnn4ncccc34)n2)C1`, the remaining binding was 100% (binding; 1 µM).
The remaining binding of `Cc1cc(C)c(-n2ccn3nc(-c4cccnc4)cc23)cc1NC(=O)c1cc(C#N)cc(S(F)(F)(F)(F)F)c1` is reported as 98.9% (binding, competition with immobilised ligand; 0.1 µM).
For `COc1cnc(Nc2cccc(S(N)(=O)=O)c2)nc1N1CCN(c2ccccc2)CC1`, the remaining binding was 96% (binding, competition with immobilised ligand; 1 µM).
`Cc1cc(NC(=O)c2cccc(S(F)(F)(F)(F)F)c2)cc(-n2ccn3nc(-c4cccnc4)cc23)c1` has a remaining binding of 100% (cell-free assay, competition with immobilised ligand; 1 µM).
`O=C(NCCCN1CCOCC1)c1ccc(Nc2nccc(-c3cc4ccccc4s3)n2)cc1` has a remaining binding of 100% (binding, competition with immobilised ligand; 1 µM).
With `C[C@@H]1CCN(c2nccc(-c3cnn4ncccc34)n2)C1` the remaining binding was 100% (binding; 1 µM).
With `O=S(=O)(NC1CCC(c2cc(F)ccc2F)(S(=O)(=O)c2ccc(Cl)cc2)CC1)C(F)(F)F` (stereo not shown) the remaining binding was 75% (binding, competition with immobilised ligand; 1 µM).
With `COc1ccnn2ncc(-c3ccnc(N(C)C)n3)c12` the remaining binding was 96% (binding; 1 µM).
For `CN(C)C(=O)Cn1cc(-c2nc(C3(c4ccc(-c5cnc(N)nc5)cc4)CC3)no2)cn1`, the remaining binding was 81% (cell-free assay, competition with immobilised ligand; 1 µM).
